pIC50: −log10 of the molar value. Activity calls are given as the source filed them. No cut-off for these calls is given here.
Tests used:
[1] = target: Tyrosine-protein kinase Lck (Homo sapiens) (UniProt P06239); experiment: Inhibition of LCK at 1 uM
[2] = target: Mitogen-activated protein kinase 1 (Homo sapiens) (UniProt P28482); experiment: Inhibition of human MAPK1 at 1 uM
Method in brief: (§1)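 Recombinant kinases were screened in a commercial profiling panel with the compound at a single concentration of 1 μM. The read-out is percent inhibition of each enzyme's kinase activity.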

[3] = target: T1, Glycogen synthase kinase-3 beta (Homo sapiens, UniProt P49841); experiment: Inhibition of human GSK3-beta at 1 uM; method in brief: as §1
[4] = target: Cyclin-dependent kinase 3 (Homo sapiens) (UniProt Q00526); experiment: Inhibition of human CDK3/cyclinE at 1 uM
Cyclin-dependent kinase 3 (Homo sapiens), sequence (Q00526 whole entry, looked up): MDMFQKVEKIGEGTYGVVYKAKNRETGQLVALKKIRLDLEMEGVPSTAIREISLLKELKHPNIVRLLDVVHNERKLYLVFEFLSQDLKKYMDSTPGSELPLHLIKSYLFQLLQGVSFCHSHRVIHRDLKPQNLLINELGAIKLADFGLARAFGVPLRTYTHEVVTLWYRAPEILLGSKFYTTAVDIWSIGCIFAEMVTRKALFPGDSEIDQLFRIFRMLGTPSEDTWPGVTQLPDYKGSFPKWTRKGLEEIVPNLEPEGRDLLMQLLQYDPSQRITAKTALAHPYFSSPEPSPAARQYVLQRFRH

[5] = target: Proto-oncogene tyrosine-protein kinase Src (Homo sapiens) (UniProt P12931); experiment: Inhibition of human cSRC at 1 uM
[6] = target: Cyclin-dependent kinase 1/cyclin B1 (Homo sapiens) (UniProt P06493+P14635); experiment: Inhibition of human CDK1/cyclinB at 1 uM; type: protein-complex assay; method in brief: as §1
PC-3 [7] = experiment: Cell number in human PC3 cells at 10 uM after 3 days as % of control; settings: PC-3, 72 h
Focal adhesion kinase 1 [8] = target: T2, Focal adhesion kinase 1 (Homo sapiens, UniProt Q05397); experiment: Inhibition of FAK Tyr397 phosphorylation in human A431 cells by ELISA
T2 sequence (Q05397 whole entry): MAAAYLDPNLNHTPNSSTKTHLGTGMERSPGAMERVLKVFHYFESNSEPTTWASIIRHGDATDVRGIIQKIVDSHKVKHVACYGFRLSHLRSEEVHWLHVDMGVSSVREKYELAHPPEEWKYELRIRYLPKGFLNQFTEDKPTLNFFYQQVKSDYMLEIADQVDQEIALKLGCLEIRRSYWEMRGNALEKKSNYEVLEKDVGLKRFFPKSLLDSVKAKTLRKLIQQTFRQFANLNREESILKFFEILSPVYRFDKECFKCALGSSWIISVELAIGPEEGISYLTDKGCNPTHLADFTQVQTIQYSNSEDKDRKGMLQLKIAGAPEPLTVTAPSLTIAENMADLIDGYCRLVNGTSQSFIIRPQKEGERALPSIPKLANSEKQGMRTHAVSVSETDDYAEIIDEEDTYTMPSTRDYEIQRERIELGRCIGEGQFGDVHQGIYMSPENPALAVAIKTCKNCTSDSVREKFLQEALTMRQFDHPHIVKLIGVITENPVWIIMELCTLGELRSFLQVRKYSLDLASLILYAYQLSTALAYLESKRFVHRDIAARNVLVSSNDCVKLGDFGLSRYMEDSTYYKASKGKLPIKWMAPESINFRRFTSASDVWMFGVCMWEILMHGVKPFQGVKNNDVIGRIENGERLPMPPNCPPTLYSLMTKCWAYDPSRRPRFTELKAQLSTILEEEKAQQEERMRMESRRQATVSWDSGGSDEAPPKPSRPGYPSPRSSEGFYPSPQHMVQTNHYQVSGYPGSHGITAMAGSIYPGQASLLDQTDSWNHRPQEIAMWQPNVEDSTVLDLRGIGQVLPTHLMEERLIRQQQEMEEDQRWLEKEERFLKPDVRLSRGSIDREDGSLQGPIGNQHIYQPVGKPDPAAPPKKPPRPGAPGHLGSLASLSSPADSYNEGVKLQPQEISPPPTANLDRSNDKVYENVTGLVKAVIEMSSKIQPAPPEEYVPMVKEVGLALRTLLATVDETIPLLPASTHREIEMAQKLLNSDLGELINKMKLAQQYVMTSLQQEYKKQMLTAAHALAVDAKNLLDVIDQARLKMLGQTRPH

Focal adhesion kinase 1 [9] = target: T2, Focal adhesion kinase 1; experiment: Inhibition of FAK Tyr397 phosphorylation in human FG cells after 60 mins by Western blot analysis
[10] = target: Dual specificity mitogen-activated protein kinase kinase 1 (Homo sapiens) (UniProt Q02750); experiment: Inhibition of human MEK1 at 1 uM
[11] = target: Cyclin-dependent kinase 7 (Homo sapiens, UniProt P50613); experiment: Inhibition of human CDK7/cyclinH/MAT1
Cyclin-dependent kinase 7, sequence (P50613 whole entry): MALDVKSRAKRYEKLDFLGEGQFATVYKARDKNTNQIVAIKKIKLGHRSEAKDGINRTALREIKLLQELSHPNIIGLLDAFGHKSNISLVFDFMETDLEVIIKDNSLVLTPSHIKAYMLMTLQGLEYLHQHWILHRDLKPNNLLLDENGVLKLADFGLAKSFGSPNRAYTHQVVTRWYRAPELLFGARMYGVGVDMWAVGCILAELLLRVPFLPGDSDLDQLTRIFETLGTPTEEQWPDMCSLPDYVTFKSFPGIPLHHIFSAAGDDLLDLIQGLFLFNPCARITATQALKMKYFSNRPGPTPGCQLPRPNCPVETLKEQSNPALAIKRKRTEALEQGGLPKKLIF

[12] = target: Tyrosine-protein kinase Fyn (Homo sapiens) (UniProt P06241); experiment: Inhibition of Fyn at 1 uM
[13] = target: Cyclin-dependent kinase 2 (Homo sapiens) (UniProt P24941); experiment: Inhibition of human CDK2/cyclinA at 1 uM
[14] = target: Protein kinase C alpha type (Homo sapiens) (UniProt P17252); experiment: Inhibition of human PKCalpha at 1 uM
[15] = target: Platelet-derived growth factor receptor beta (Homo sapiens) (UniProt P09619); experiment: Inhibition of PDGFRbeta at 1 uM
Platelet-derived growth factor receptor beta (Homo sapiens), sequence (P09619 whole entry): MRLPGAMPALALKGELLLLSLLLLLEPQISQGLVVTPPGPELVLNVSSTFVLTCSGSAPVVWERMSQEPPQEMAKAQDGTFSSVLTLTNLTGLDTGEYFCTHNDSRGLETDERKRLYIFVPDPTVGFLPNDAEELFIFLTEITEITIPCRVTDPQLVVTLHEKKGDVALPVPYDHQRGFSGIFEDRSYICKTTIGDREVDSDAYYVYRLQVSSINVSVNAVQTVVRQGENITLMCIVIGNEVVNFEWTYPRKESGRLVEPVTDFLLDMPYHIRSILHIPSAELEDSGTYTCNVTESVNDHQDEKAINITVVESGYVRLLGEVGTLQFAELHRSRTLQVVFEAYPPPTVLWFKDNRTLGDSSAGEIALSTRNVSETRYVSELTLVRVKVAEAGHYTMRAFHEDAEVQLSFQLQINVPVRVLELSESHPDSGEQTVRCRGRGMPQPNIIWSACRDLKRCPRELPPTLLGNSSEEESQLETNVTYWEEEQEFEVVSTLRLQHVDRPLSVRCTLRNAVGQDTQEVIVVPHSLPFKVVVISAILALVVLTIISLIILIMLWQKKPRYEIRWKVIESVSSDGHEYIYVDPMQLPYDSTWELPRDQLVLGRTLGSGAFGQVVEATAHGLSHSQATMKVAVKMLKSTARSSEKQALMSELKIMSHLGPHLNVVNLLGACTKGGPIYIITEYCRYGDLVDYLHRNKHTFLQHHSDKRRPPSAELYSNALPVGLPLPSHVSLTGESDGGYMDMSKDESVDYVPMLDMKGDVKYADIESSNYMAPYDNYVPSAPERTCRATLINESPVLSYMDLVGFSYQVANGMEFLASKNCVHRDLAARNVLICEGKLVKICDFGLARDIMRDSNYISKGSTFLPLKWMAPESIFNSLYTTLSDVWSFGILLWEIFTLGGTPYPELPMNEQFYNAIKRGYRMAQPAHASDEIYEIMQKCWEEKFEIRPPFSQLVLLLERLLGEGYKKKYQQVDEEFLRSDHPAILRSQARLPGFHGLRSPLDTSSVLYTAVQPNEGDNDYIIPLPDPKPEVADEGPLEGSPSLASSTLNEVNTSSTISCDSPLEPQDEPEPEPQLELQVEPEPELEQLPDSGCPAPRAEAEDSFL

[16] = target: Serine/threonine-protein kinase Chk1 (Homo sapiens) (UniProt O14757); experiment: Inhibition of CHK1 at 1 uM; method in brief: as §1
[17] = target: Ribosomal protein S6 kinase beta-1 (Homo sapiens) (UniProt P23443); experiment: Inhibition of human P70S6K at 1 uM
[18] = target: Paxillin (Rattus norvegicus) (UniProt Q66H76); experiment: Induction of paxillin organization loss in focal adhesion in rat REF52 cells at 3 uM after 1 hr by immunostaining; type: cell-based
Method in brief: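 REF52 cells held in suspension 30 min to 1 h without serum with inhibitor, then plated on 5 μg/ml fibronectin-coated coverslips for 60 min with inhibitor still present. Cells fixed in 4% paraformaldehyde, permeabilized with Triton X-100 and immunostained for paxillin and phospho-FAK Tyr397. Imaged by fluorescence microscopy, 60× objective.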

NIH3T3 = experiment: Inhibition of focal adhesion turnover in wounded mouse NIH3T3 cells expressing GFP-paxillin assessed as decrease in rate of disassembly by TIRF microscopy; type: functional, cell-based
Fibroblast = experiment: Inhibition of cell growth in […] fibroblast at 10 uM; type: functional, cell-based
Focal adhesion kinase 1 [19] = target: T2, Focal adhesion kinase 1; experiment: Inhibition of FAK Tyr397 phosphorylation in human PC3 cells after 60 mins by Western blot analysis
[20] = target: Protein-tyrosine kinase 2-beta (Homo sapiens, UniProt Q14289); experiment: Inhibition of Pyk2
Method in brief: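 Recombinant Pyk2 was run in parallel with the FAK kinase assay. That assay measures phosphorylation of a poly(Glu/Tyr) (4:1) substrate in an ELISA read with anti-phosphotyrosine (PY20) and an HRP secondary. Compounds were serially diluted at ½-log steps from a 1 μm top concentration, each concentration was run in triplicate, and IC50 was fitted by the Hill slope model.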

[21] = target: Cyclin-dependent kinase 1/cyclin B1 (Homo sapiens, UniProt P06493); experiment: Inhibition of human CDK1/cyclinB; type: protein-complex assay
[22] = Inhibition of FAK Tyr397 phosphorylation in dog MDCK cells after 60 mins by Western blot analysis; type: cell-based; settings: Canis lupus familiaris, 1 h
Method in brief: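 MDCK cells treated with increasing inhibitor concentrations, 60 min, as for REF52. Whole-cell lysates immunoblotted for phospho-FAK Tyr397 and total FAK. Phospho-signal normalized to total FAK, and IC50 derived from the concentration series.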

Homo sapiens = species on record: Homo sapiens; experiment: Inhibition of human PKA at 1 uM; method in brief: as §1
[23] = target: T1, Glycogen synthase kinase-3 beta; experiment: Inhibition of human GSK3-beta
Focal adhesion kinase 1 [24] = target: T2, Focal adhesion kinase 1; experiment: Inhibition of FAK Tyr397 phosphorylation in human L3.6pl cells after 60 mins by Western blot analysis
[25] = target: Epidermal growth factor receptor (Homo sapiens) (UniProt P00533); experiment: Inhibition of human EGFR at 1 uM
Epidermal growth factor receptor (Homo sapiens), sequence (P00533 whole entry): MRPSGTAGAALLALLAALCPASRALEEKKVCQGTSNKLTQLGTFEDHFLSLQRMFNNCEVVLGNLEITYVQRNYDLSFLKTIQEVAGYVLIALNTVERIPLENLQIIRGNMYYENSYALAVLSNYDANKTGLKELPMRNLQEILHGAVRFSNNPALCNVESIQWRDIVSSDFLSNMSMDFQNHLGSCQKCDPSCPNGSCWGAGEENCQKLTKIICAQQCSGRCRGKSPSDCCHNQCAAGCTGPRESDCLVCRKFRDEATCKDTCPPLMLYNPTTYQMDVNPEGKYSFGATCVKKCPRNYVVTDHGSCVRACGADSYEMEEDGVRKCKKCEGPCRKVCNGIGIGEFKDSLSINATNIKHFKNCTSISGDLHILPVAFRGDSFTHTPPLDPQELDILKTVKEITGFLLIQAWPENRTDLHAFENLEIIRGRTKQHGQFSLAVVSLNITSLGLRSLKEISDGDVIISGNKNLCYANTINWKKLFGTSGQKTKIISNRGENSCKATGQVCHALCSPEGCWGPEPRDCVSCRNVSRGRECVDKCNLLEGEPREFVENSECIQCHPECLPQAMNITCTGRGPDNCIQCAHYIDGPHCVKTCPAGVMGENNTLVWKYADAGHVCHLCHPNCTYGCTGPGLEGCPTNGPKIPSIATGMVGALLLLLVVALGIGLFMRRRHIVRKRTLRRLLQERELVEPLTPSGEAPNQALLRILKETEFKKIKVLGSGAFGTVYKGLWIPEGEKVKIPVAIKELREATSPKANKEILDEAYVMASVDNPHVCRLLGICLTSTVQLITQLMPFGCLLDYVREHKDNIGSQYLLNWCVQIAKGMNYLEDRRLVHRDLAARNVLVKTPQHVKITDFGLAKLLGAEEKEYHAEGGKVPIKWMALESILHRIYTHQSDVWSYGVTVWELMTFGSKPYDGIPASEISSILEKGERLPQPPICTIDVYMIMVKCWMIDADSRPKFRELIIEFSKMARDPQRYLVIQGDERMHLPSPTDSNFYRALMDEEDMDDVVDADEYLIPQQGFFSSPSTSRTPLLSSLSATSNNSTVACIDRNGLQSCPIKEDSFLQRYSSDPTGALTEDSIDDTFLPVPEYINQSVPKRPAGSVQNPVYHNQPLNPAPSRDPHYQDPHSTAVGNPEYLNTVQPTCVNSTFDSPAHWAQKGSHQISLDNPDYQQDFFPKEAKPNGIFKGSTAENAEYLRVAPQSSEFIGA

[26] = target: Cyclin-dependent kinase 2 (Homo sapiens) (UniProt P24941); experiment: Inhibition of human CDK2/cyclinE at 1 uM
[27] = Inhibition of cell migration of rat REF52 cells assessed as reduction in rate of movement of cell into wound at 10 uM by wound healing assay in presence of 10% serum; type: functional; design: scale not given: the % may be the effect or the level left
Focal adhesion kinase 1 [28] = target: T2, Focal adhesion kinase 1; experiment: Inhibition of FAK Tyr397 phosphorylation in human SKOV3 cells after 60 mins by Western blot analysis
PC-3 [29] = experiment: Cell number in human PC3 cells at 1 uM after 3 days as % of control; settings: PC-3, 72 h
[30] = target: Tyrosine-protein kinase JAK3 (Homo sapiens) (UniProt P52333); experiment: Inhibition of JAK3 at 1 uM
[31] = target: Protein DBF4 homolog A (Homo sapiens) (UniProt Q9UBU7); experiment: Inhibition of ASK at 1 uM
Protein DBF4 homolog A (Homo sapiens), sequence (Q9UBU7 whole entry): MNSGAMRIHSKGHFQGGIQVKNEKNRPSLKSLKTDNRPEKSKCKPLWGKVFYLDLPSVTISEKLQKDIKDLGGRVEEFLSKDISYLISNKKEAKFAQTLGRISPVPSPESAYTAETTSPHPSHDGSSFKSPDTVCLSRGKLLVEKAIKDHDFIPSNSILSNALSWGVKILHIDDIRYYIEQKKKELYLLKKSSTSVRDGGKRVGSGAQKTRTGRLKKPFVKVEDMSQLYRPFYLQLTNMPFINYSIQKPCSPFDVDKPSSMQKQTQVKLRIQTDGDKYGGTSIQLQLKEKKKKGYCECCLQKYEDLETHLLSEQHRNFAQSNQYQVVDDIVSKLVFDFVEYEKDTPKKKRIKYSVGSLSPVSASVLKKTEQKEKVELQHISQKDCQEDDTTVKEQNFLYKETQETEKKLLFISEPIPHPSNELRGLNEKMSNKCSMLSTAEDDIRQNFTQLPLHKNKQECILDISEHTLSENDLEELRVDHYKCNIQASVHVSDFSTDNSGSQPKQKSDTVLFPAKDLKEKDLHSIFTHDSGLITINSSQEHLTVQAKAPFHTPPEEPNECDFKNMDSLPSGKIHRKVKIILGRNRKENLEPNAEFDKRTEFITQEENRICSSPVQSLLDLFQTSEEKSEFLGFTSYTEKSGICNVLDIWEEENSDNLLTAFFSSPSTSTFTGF

[32] = target: Insulin receptor (Homo sapiens) (UniProt P06213); experiment: Inhibition of IR at 1 uM

Mitogen-activated protein kinase 1 (Homo sapiens), sequence (P28482 whole entry): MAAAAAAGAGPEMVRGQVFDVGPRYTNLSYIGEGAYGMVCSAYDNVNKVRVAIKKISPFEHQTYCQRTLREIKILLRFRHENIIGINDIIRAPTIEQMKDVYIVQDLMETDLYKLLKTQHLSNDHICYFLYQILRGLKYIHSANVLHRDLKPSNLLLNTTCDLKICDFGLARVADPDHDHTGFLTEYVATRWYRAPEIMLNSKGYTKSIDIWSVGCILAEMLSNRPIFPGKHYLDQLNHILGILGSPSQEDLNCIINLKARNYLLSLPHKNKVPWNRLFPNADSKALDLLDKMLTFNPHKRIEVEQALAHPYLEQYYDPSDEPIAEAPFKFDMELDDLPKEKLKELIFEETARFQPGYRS

Compound: CS(=O)(=O)c1cccc(CNc2nc(Nc3ccc4c(c3)CCC(=O)N4)ncc2C(F)(F)F)c1
- inhibition [1]: 0%
- inhibition [2]: 48%
- inhibition [3]: 64%
- inhibition [4]: 44%
- inhibition [5]: 1%
- inhibition [6]: 77%
- level, % of control at 10 µM (PC-3 [7]): 17%
- pIC50 (Focal adhesion kinase 1 [8]): 7.96
- pIC50 (Focal adhesion kinase 1 [9]): 7.52
- inhibition [10]: 20%
- pIC50 [11]: 6.71
- inhibition [12]: 28%
- inhibition [13]: 50%
- inhibition [14]: 12%
- inhibition [15]: 2%
- inhibition [16]: 13%
- inhibition [17]: 31%
- Activity [18]: Active
- Activity (NIH3T3): Active
- Activity (Fibroblast): Active
- pIC50 (Focal adhesion kinase 1 [19]): 7.00
- pIC50 [20]: < 6.00
- pIC50 [21]: 6.31
- pIC50 [22]: 6.30
- inhibition (Homo sapiens): 0%
- pIC50 [23]: < 6.00
- pIC50 (Focal adhesion kinase 1 [24]): 6.52
- inhibition [25]: 0%
- inhibition [26]: 44%
- Activity [27]: 60%
- pIC50 (Focal adhesion kinase 1 [28]): 7.30
- level, % of control at 1 µM (PC-3 [29]): 109%
- inhibition [30]: 27%
- inhibition [31]: 1%
- inhibition [32]: 27%
